Hits are enriched below; roughly 1.5% of the tested compounds scored in any of these assays.
APJ antag – antagonists of human apelin receptor APJ, primary screen, CHO-K1 cells, beta-arrestin complementation, luminescence | P35414 | inhibition, % at 20 µM | hit rate 0.32% among 330,000;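 active = inhibition above about 40% at 20 µM, limit read from the data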;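 also: cells challenged with 10 nM apelin-13 agonist together with compound; plate controls were apelin-13 plus DMSO wells for no effect and DMSO wells lacking apelin-13 for full effect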
EBI2 antag – EBI2 receptor antagonists, beta-arrestin recruitment, primary screen, cell-based, luminescence, 7a,25-OHC stimulation, uHTS | G-protein coupled receptor 183 (Homo sapiens), P32249 | 7a,25-OHC stimulated | inhibition, % at 5 µM | hit rate 0.81% among 360,000; in the data active = inhibition above about 38%;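 also: enzyme fragment complementation signal reports receptor beta-arrestin coupling in cells; 0% = agonist plus DMSO wells and 100% = wells without agonist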
CCR6 antag – CCR6 receptor antagonists, primary screen, cell-based, CHO-K1, luminescence, beta-arrestin, uHTS; hit rate 0.49% among 340,000; inhibition, % at 20 µM; CHO-K1 CCR6 PathHunter beta-arrestin, CCL20-stimulated; AID 493098, 2011;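 active = compounds whose inhibition of the agonist-driven luminescence signal at 20 µM reaches about 50%, limit read from the data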;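 also: cells stimulated with CCL20 at 14 nM final; plate controls were DMSO with CCL20 for no effect and DMSO without agonist for full effect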
Target sequence (P51684 whole entry, looked up): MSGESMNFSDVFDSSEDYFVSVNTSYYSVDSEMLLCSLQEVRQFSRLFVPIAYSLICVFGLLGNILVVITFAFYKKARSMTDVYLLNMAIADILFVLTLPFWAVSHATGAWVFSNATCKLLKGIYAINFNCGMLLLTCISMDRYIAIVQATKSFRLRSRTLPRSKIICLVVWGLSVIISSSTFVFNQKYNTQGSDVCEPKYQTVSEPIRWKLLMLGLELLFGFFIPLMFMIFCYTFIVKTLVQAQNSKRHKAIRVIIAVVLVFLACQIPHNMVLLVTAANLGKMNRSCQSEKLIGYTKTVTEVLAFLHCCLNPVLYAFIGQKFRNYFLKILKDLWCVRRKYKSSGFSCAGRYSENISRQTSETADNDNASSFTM
CXCR6 inh – CXCR6 receptor inhibitors, primary screen, cell-based, beta-arrestin, luminescence, CHO-K1 PathHunter, 1536-well; inhibition, % at 20 µM; C-X-C chemokine receptor type 6 (Homo sapiens), O00574; hit rate 0.36% among 360,000; in the data active = inhibition above about 34%, passing the limit was not always enough;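 also: antagonist mode with CXCL16 agonist at 10 nM final; 0% = 10 nM CXCL16 with DMSO and 100% = unstimulated wells without agonist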
APJ agonist – agonists of human apelin receptor APJ, primary screen, CHO-K1 cells, PathHunter beta-arrestin, luminescence; P35414; 0% DMSO wells, 100% apelin; activation, % at 20 µM; hit rate 0.11% among 330,000; AID 2520, 2010;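 active = activation more than six SD over the plate average, tested at 20 µM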;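 also: 0% = DMSO alone and 100% = apelin-13 at 10 nM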
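system = engineered CHO-K1 APJ arrestin reporter cells | input = 1000 cells per well | timing = overnight seeding, 90 min compound at 25 °C, 1 h detection | measured by = enzyme-fragment complementation luminescence | read-out = beta-arrestin recruitment to APJ as agonist activity, luminescent signal | control set = negative DMSO alone, positive Apelin-13 at 10 nM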
* = called active by the depositor; . = not tested or not shown.

SMILES	APJ antag	EBI2 antag	CCR6 antag	CXCR6 inh	APJ agonist
N=C1/C(=C\c2ccc(-c3ccc(C(=O)O)cc3)o2)C(=O)N=C2SC=C(c3ccccc3)N12	.	14	53*	34	.
Cc1sc(NC(=O)c2ccco2)c(CN2CCCCC2)c1C	-4	-2	26	-5	-5
O=S1(=O)N[C@@H](Cc2ccccc2)COc2cc(N3CCC[C@@H]3CO)ccc21	.	-21	.	-18	.
Cc1ccsc1C(=O)NNC(=O)c1cccc(S(=O)(=O)N2CCCC2)c1	6	-2	-1	3	-4
C/C=C(\C)CN1CCC(n2nccc2NC(=O)CCCc2ccccc2)CC1	-6	1	13	2	-8
CCCN1C(=O)/C(=C2/C=Cc3ccccc3N2CC)SC1=S	42*	2	41	28	-5
CCOc1cc(/C=N/Nc2cc(C)nc(-n3nc(C)cc3C)n2)ccc1O	106*	97*	116*	110*	-16
c1ccc(-n2ncc3cccnc32)cc1	4	-2	-4	-5	1
Cc1ccc(NC(=O)Nc2nnc(Cc3ccc([N+](=O)[O-])cc3)s2)cc1	-14	-10	62*	-1	3
CCc1ccc2nc(SCC(=O)N3CC(=O)Nc4ccccc43)c(C#N)cc2c1	-4	49*	11	2	0
Brc1ccc(N/N=C(/N=Nc2nn[nH]n2)c2ccccc2)cc1	24	5	52*	35	-5
CCC(=O)NC1=C(Cl)C(=O)C(NC(=O)CC)=C(Cl)C1=O	-26	-16	.	84*	6
CC1OC(CC(=O)O)CC2=C1C(=O)c1c(O)cccc1C2=O (configuration not stated)	.	8	89*	74*	.
CCC(/C=C1\Sc2ccc(OC)cc2N1CCO)=C\c1sc2ccc(OC)cc2[n+]1CCO	-33	9	68*	9	-2
COc1ccc(NC(=O)CN(C)C(=O)c2c(C)nn(Cc3ccccc3)c2C)cc1	20	-3	7	-5	0
CN(CC(=O)Nc1ccccc1Br)C(=O)c1cc(S(=O)(=O)N(C)C)ccc1N1CCCC1	-52	5	12	4	-4
Cc1ccc(O)c(C2=NNC(c3ccc(Cl)cc3)C2)c1 (configuration not stated)	70*	2	18	17	-4
CC(NC(=O)Cn1ncc(Cl)c(Cl)c1=O)C12CC3CC(CC(C3)C1)C2 (configuration not stated)	.	63*	33	32	.
CCOC(=O)CSc1nc2sc3c(c2c(=O)n1-c1ccccc1)CCN(C(C)C)C3	-12	5	9	13	-2
COC(=O)Cc1ccc(NC(=O)c2ccc3c(c2)C(=O)N(Cc2cccnc2)C3=O)cc1	-13	12	4	0	-3
Cc1ccc([C@H]2N[C@]3(CCCN(Cc4cccn4C)C3=O)[C@H]3C(=O)N(C)C(=O)[C@@H]23)cc1	.	-5	.	-1	.
Cc1ccc(S(=O)(=O)NNC(=O)Nc2ccc([N+](=O)[O-])cc2)c(C)c1	20	11	41	12	-24
O=[N+]([O-])c1cc(CN2CCN(c3ccccc3)CC2)c(O)c2ncccc12	-2	17	75*	56*	-3
O=[N+]([O-])c1ccc(C=NNc2ccccc2)cc1	.	9	50*	18	.
Nc1nn2c(-c3ccccc3)cc(=O)[nH]c2c1N=Nc1ccc(Br)cc1	.	7	43	41*	.
SMILES	APJ antag	EBI2 antag	CCR6 antag	CXCR6 inh	APJ agonist
O=S(=O)(c1ccc(Cl)cc1)N1CCN(Cc2ccc(O)c3ncccc23)CC1	0	27	-13	-2	1
COC(=O)c1sc(-c2ccccc2)cc1NC(=O)C1CC1	0	9	6	1	-3
CN(C)CC1CCC/C(=C\c2ccc(OC(=O)c3ccc(Cl)cc3)cc2)C1=O (configuration not stated)	.	10	59*	12	.
O=C(c1ccccc1)N1N=C(C(F)(F)F)CC1(O)c1ccc(F)cc1 (configuration not stated)	12	-15	3	-4	-3
NNc1ncnc2scc(-c3ccc(Cl)cc3)c12	46*	3	6	4	1
Cc1nc([N+](=O)[O-])c(Br)n1Cc1ccc(Cl)c(Cl)c1	.	50*	8	6	.

Source: PubChem BioAssay (Sanford-Burnham Center for Chemical Genomics)
